For series [1], the target named is Cystic fibrosis transmembrane conductance regulator (Homo sapiens, UniProt P13569, H148Q). Kind of series: Activation of human CFTR expressed in FRT cells co-expressing YFP H148Q mutant assessed as increase in forskolin-stimulated iodide influx measured after 10 mins by fluorescence assay. In kind it is cell-based. The method in brief:
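FRT cells stably coexpressing human wild-type CFTR and YFP-H148Q, near-confluent; washed with PBS, then 10 min in PBS with test compound and 125 nM forskolin. YFP fluorescence recorded 2 s baseline and 12 s after iodide addition (final 140 mM). Iodide influx rates fitted to concentration–response curves for EC50.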

Series [2] concerns the target Cystic fibrosis transmembrane conductance regulator (Homo sapiens, UniProt P13569). Kind of series: Activation of human CFTR expressed in forskolin-stimulated basolateral membrane permeabilized FRT cells assessed as increase in short-circuit current amplitude after 30 mins by voltage clamp method. In kind it is cell-based. An outline of the steps: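 Short-circuit current in FRT cells expressing human wild-type CFTR grown on porous filters, with a transepithelial chloride gradient and permeabilized basolateral membrane. Low-concentration forskolin added first, then cumulative activator concentrations, finally 10 μM CFTRinh-172. EC50 from concentration–response, mean ± SEM, n = 3.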

For series [3], the species on record is Homo sapiens. Nature of the series: Activation of calcium-activated chloride channel in human HT29 cells co-expressing YFP at 10 uM after 10 mins presence of iodide by fluorescence assay. It counts as cell-based.
The nature of series [4]: Effect on forskolin-stimulated cAMP levels in Fischer rat thyroid cells at 10 uM incubated for 10 mins by immunoassay. In kind it is ADME, cell-based. The note with it: thyroid cell. The method in brief:
(§1)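 FRT cells incubated 10 min with 10 μM compound, without or with 90 nM forskolin, then cellular cAMP measured. Positive controls: forskolin 100 nM and 20 μM, forskolin + IBMX (20 μM + 100 μM). Mean ± SEM, n = 4.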

Series [5] deals with T1, Anoctamin-1 (Homo sapiens) (UniProt Q5XXA6).
T1 sequence (whole entry): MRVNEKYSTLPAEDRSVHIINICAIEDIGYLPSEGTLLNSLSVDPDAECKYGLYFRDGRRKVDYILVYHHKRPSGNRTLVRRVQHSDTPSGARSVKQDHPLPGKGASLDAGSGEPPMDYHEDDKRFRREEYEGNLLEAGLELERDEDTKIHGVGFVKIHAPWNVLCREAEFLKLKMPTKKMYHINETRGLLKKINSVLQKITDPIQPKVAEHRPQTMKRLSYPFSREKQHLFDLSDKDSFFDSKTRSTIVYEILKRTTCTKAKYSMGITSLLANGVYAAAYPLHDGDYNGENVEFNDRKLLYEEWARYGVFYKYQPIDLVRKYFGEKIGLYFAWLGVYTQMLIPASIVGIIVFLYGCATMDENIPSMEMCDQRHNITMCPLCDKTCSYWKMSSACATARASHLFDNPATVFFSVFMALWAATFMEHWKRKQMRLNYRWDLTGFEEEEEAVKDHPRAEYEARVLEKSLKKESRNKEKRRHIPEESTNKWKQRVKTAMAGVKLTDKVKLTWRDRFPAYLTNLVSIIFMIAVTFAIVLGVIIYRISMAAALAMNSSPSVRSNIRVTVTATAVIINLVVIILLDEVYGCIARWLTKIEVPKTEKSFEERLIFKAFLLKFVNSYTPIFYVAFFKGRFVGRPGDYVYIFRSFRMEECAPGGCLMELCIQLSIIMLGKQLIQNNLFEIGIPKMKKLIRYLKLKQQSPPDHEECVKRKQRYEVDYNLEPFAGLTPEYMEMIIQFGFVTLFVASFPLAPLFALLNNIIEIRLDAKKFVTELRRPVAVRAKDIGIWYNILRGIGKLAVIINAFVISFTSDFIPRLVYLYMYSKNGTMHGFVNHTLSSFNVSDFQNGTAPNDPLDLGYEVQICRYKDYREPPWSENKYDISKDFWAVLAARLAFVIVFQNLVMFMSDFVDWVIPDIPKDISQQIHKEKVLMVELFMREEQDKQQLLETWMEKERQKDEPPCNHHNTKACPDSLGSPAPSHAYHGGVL
Kind of series: Activation of human TMEM16A expressed in FRT cells co-expressing YFP assessed as increase in iodide influx at 10 uM measured after 10 mins by fluorescence assay. In kind it is cell-based. The method in brief: (§2)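 FRT cells coexpressing YFP and TMEM16A; continuous single-well YFP fluorescence for 2 s before and 12 s after addition of iodide solution (final 140 mM iodide). Activation read with iodide alone, inhibition with iodide plus ATP; compound at 10 μM. Iodide influx rate calculated from fluorescence quenching.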

Series [6] relates to Mus musculus. Kind of series: Suppression of constipation in po dosed loperamide-induced CD1 mouse acute constipation model assessed as normalization of pellet number administered 1 hr prior to loperamide addition measured after 3 hrs. In kind it is functional. An outline of the steps: (§3)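 CD1 mice, 8–10 weeks; compound or vehicle (saline, 5% DMSO, 10% Kolliphor HS 15) given orally at 0, 0.1, 0.3, 1, 3 or 10 mg/kg 1 h before loperamide 0.3 mg/kg ip. Stool collected 3 h in metabolic cages; weight, pellet count and water content (wet/dry weights). Mean ± SEM, 4 mice per group.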

The nature of series [7]: Elevation of cytoplasmic calcium levels in Fischer rat thyroid cells at 10 uM after 5 mins by Fluo-4 based fluorescence assay. The note with it: thyroid cell.
Series [8] concerns Mus musculus. Nature of the series: Suppression of constipation in po dosed loperamide-induced CD1 mouse acute constipation model assessed as normalization of stool water content administered 1 hr prior to loperamide addition measured after 3 hrs. It counts as functional. An outline of the steps:
as §3

For series [9], the species on record is Homo sapiens. Kind of series: Inhibition of calcium-activated chloride channel in human HT29 cells co-expressing YFP assessed as reduction in ATP-stimulated calcium levels at 10 uM preincubated for 10 mins followed by ATP addition in presence of iodide by fluorescence assay. In kind it is cell-based.
The target of series [10] is T1, Anoctamin-1 (Homo sapiens). Kind of series: Inhibition of human TMEM16A expressed in FRT cells co-expressing YFP assessed as decrease in iodide influx at 10 uM measured after 10 mins in presence of ATP by fluorescence assay. In kind it is cell-based. The method in brief:
as §2

Series [11] in a line: Effect on cAMP levels in Fischer rat thyroid cells at 10 uM incubated for 10 mins by immunoassay. It counts as ADME, cell-based. The note with it: thyroid cell. The method in brief:
as §1
(Cyclic AMP is a second messenger, typically raised through Gs and lowered through Gi signalling.)

The structures appear in SMILES notation. The source made the active and inactive calls. The rule behind the calls is not given here.

Cystic fibrosis transmembrane conductance regulator (Homo sapiens, UniProt P13569, H148Q), sequence (P13569 whole entry, looked up, stated change not applied): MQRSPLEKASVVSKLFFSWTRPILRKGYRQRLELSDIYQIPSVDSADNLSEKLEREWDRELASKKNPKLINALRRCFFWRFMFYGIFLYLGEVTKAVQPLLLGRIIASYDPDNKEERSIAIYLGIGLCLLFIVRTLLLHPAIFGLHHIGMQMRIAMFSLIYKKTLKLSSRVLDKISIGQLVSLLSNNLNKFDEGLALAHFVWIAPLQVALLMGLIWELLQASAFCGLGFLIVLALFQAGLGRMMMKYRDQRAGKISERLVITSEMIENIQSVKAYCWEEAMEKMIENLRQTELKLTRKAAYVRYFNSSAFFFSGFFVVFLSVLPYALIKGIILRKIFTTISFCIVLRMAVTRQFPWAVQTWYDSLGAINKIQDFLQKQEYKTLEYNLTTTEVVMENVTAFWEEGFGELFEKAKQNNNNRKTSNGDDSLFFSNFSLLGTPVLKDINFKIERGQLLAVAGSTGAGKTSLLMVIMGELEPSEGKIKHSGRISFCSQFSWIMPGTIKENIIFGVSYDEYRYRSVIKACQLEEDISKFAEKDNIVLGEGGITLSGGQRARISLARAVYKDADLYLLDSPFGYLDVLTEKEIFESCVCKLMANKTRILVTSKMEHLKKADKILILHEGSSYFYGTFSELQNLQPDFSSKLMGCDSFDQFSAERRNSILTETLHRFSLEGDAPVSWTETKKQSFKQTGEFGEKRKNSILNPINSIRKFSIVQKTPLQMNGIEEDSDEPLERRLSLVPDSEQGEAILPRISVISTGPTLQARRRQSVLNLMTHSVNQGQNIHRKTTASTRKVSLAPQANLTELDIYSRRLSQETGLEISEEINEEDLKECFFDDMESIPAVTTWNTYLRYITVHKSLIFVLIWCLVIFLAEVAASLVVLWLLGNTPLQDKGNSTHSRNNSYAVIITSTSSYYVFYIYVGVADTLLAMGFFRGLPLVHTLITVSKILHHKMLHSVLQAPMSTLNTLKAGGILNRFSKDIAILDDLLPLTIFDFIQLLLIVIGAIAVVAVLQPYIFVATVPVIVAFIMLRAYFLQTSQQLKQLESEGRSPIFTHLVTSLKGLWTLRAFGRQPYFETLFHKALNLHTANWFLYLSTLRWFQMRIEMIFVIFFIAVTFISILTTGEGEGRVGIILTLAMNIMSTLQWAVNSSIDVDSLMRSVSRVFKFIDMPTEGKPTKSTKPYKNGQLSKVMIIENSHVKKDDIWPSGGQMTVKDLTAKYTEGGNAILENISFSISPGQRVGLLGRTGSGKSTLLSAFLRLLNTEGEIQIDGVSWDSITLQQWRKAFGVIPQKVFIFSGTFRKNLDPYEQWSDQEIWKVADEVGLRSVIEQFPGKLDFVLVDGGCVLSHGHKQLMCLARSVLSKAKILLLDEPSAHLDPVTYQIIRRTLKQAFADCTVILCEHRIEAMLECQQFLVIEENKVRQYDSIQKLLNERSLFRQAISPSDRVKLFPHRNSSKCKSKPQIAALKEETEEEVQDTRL

A word on the EC50: it is the concentration at which the effect is half-maximal. For `Fc1ccc2nc3n(Cc4ccccc4)c4ccc(C(F)(F)F)cc4nc-3c2c1`, in [1] (read-out: EC50), the EC50 is > 10 µM.
On to `O=c1c(-c2cccc([N+](=O)[O-])c2)nc2ccc(Br)cc2n1Cc1ccccc1`, for which the EC50 entry in [1] is given as “Not Active”.
For `CC(=O)Nc1ccc([N+](=O)[O-])cc1-c1nc2cccc3c2n(c1=O)CCO3`, the EC50 in series [1] (read-out: EC50) is 0.82 µM.
Same read-out and setting: the figure for `O=[N+]([O-])c1ccc2nc3n(Cc4ccccc4)c4ccc(C(F)(F)F)cc4nc-3c2c1` is > 10 µM.
Turning to `O=c1c(-c2cccc([N+](=O)[O-])c2)nc2ccccc2n1Cc1cccc2ccccc12`, in series [1], the EC50 result is reported as “Not Active”.
On to `O=c1c(-c2cccc([N+](=O)[O-])c2)nc2cc(Cl)c(Cl)cc2n1Cc1ccccc1`, for which the EC50 in series [1] (read-out: EC50) was > 10 µM.
By ED50 is commonly meant the dose at which the effect has come halfway, by size or by number of responders. For the compound `O=c1c(-c2cccc([N+](=O)[O-])c2)nc2ccccc2n1Cc1ccccc1`, the Activity result is “Dose-dependent effect” in [2], “Non-Toxic” in series [4], “Non-Toxic” in series [7] and “Non-Toxic” in series [11]. For the same compound, the result (in the series listed under Homo sapiens [3]; in [5]) was inactive. The ED50 in the series on Mus musculus [6] and with Mus musculus [8] was < 1 mg/kg each time. Also, the inhibition result (in the series filed under Homo sapiens [9]; in series [10]) was “inactive” each time.
In the case of `Cn1c(=O)c(-c2cccc([N+](=O)[O-])c2)nc2ccccc21`, in [1] (read-out: EC50), the EC50 was > 10 µM.
For the compound `O=c1c(-c2cccc([N+](=O)[O-])c2)nc2cc(F)c(F)cc2n1Cc1ccccc1`, in series [1] (read-out: EC50), the EC50 was > 10 µM.
The same measure, in the same setting: the figure for `Nc1ccc([N+](=O)[O-])cc1-c1nc2cccc3c2n(c1=O)C(c1ccccc1)CO3` (centres undefined) is > 10 µM; for `Cc1cc2nc(-c3cccc([N+](=O)[O-])c3)c(=O)n(Cc3ccccc3)c2cc1C` it is > 10 µM.
As for `O=c1c(-c2cccc([N+](=O)[O-])c2)nc2ccccc2n1Cc1cccs1`, the EC50 in [1] (read-out: EC50) amounted to 0.01 µM. In addition, in series [2], the Activity result is “Dose-dependent effect” and the concentration for a half-maximal effect (EC50) worked out at 0.07 µM.
With `N#Cc1cccc(-c2nc3ccccc3n(Cc3ccccc3)c2=O)c1`, the EC50 in series [1] (read-out: EC50) is 1 µM.
As to `O=c1[nH]c2ccccc2nc1-c1cccc([N+](=O)[O-])c1`, in series [1] (read-out: EC50), the EC50 is > 10 µM.
With `Cc1cccc2nc(-c3cccc([N+](=O)[O-])c3)c(=O)n(Cc3ccccc3)c12`, the 50% effective concentration (EC50) in series [1] (read-out: EC50) is > 10 µM.
Same read-out and setting: the figure for `O=C(O)c1ccc([N+](=O)[O-])c(-c2nc3ccccc3n(Cc3ccccc3)c2=O)c1` is > 10 µM; for `COC(=O)c1ccc([N+](=O)[O-])c(-c2nc3ccccc3n(Cc3ccccc3)c2=O)c1` it is 9.9 µM; for `Nc1ccc(C(=O)O)cc1-c1nc2ccccc2n(Cc2ccccc2)c1=O` it is > 10 µM.

The values above are taken from ChEMBL document CHEMBL4007437, “High-Potency Phenylquinoxalinone Cystic Fibrosis Transmembrane Conductance Regulator (CFTR) Activators” (J Med Chem, 2017).
